Assay results as given in ChEMBL document CHEMBL1687745 (Antimicrob Agents Chemother, 2009).
Values after ≈ are worked out from the molar mass of the structure shown. Active and inactive are the calls of the source. The calls are words filed in the database; no cut-off is given here.

Assays:
Priestia megaterium = test: Antimicrobial activity against Bacillus megaterium clinical isolate by broth microdilution method; assay type: functional
[1] = system: Mycolicibacterium smegmatis; test: Antimicrobial activity against Mycobacterium smegmatis 700009 by broth microdilution method; assay type: functional
Procedure, shortened: (§1)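 Broth microdilution. Log-phase cultures (5 × 10^5 CFU/ml) seeded in 96-well plates with compound from 0 to 20 µM or 1% DMSO control. Incubated at 37°C for 16 to 20 h. Growth read as absorbance at 600 nm.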

Bacillus anthracis [2] = test: Protection against Bacillus anthracis Sterne spores induced cell death in mouse J774A1 cells assessed as live viable cells at 10 uM by Sytox green dye staining assay relative to untreated control; assay type: functional, J774.A1
Enterococcus faecalis [3] = test: Antimicrobial activity against vancomycin-resistant Enterococcus faecalis ATCC 51575 by broth microdilution method; assay type: functional
Staphylococcus aureus [4] = test: Antimicrobial activity against methicillin-resistant Staphylococcus aureus 1094 by broth microdilution method; assay type: functional
Enterococcus faecalis [5] = test: Antimicrobial activity against Enterococcus faecalis 29212 clinical isolate by broth microdilution method; assay type: functional
Bacillus anthracis [6] = test: microbe, parasite or virus in culture; details: Ames
Bacillus anthracis [7] = test: microbe, parasite or virus in culture; details: Ames; remark: listed apart in the source
Burkholderia cepacia = test: Antimicrobial activity against Burkholderia cepacia clinical isolate by broth microdilution method; assay type: functional; procedure, shortened: as §1
Bacillus anthracis [8] = test: Protection against Bacillus anthracis Sterne spores induced cell death in mouse J774A1 cells assessed as dead cells at 10 uM by Sytox green dye staining assay relative to untreated control; assay type: functional, J774.A1
Enterococcus faecium = test: Antimicrobial activity against vancomycin-resistant Enterococcus faecium B42762 by broth microdilution method; assay type: functional
Bacillus subtilis [9] = test: Antimicrobial activity against Bacillus subtilis clinical isolate by broth microdilution method; assay type: functional
Escherichia coli = test: Antimicrobial activity against Escherichia coli J53 clinical isolate by broth microdilution method; assay type: functional
Bacillus anthracis [10] = test: Antimicrobial activity against Bacillus anthracis Ames by broth microdilution method in presence of 10% fetal calf serum; assay type: functional
Bacillus subtilis [11] = test: Inhibition of cell wall synthesis in Bacillus subtilis BD54 at 5 X MIC by N-acetyl-D-[1-3H] glucosamine incorporation assay; assay type: functional
Procedure, shortened: (§2)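 Precursors were [methyl-3H]thymidine (DNA), [5-3H]uridine (RNA), L-[4,5-3H]leucine (protein) and N-acetyl-D-[1-3H]glucosamine (cell wall). Samples taken over time, precipitated with equal volume of ice-cold 20% TCA, filtered on glass fibre, and counted. cpm plotted against time.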

Bacillus licheniformis = test: Antimicrobial activity against Bacillus licheniformis clinical isolate by broth microdilution method; assay type: functional
Bacillus subtilis [12] = test: Inhibition of DNA synthesis in Bacillus subtilis BD54 at 5 X MIC by [3H]thymidine incorporation assay; assay type: functional, organism-based; procedure, shortened: as §2
[13] = system: Mycolicibacterium smegmatis; test: Antimicrobial activity against Mycobacterium smegmatis 19420 by broth microdilution method; assay type: functional; procedure, shortened: as §1
Staphylococcus aureus [14] = test: Antimicrobial activity against methicillin-resistant Staphylococcus aureus clinical isolate by broth microdilution method; assay type: functional
Bacillus subtilis [15] = test: Inhibition of RNA synthesis in Bacillus subtilis BD54 at 5 X MIC by [5-3H]uridine incorporation assay; assay type: functional; procedure, shortened: as §2
Enterococcus faecalis [16] = test: Antimicrobial activity against Enterococcus faecalis clinical isolate by broth microdilution method; assay type: functional; procedure, shortened: as §1
Brevibacillus brevis = test: Antimicrobial activity against Bacillus brevis clinical isolate by broth microdilution method; assay type: functional; procedure, shortened: as §1
[17] = system: Mycolicibacterium smegmatis; test: Antimicrobial activity against Mycobacterium smegmatis 35798 by broth microdilution method; assay type: functional; procedure, shortened: as §1
[18] = system: Burkholderia pseudomallei; test: Antimicrobial activity against Burkholderia pseudomallei DD503 by broth microdilution method; assay type: functional
Bacillus anthracis [19] = test: Antimicrobial activity against Bacillus anthracis Vollum clinical isolate by broth microdilution method; assay type: functional
[20] = Cytotoxicity against human HeLa cells after 3 days by MTS assay in presence of 10% fetal calf serum; assay type: cell-based
Burkholderia mallei = test: Antimicrobial activity against Burkholderia mallei ATCC 23344 by broth microdilution method; assay type: functional
Bacillus anthracis [21] = test: Antimicrobial activity against Bacillus anthracis Sterne spores by broth microdilution method; assay type: functional
Bacillus pumilus = test: Antimicrobial activity against Bacillus pumilus clinical isolate by broth microdilution method; assay type: functional; procedure, shortened: as §1
Staphylococcus aureus [22] = test: Antimicrobial activity against Staphylococcus aureus by broth microdilution method; assay type: functional; procedure, shortened: as §1
Pseudomonas aeruginosa = test: Antimicrobial activity against Pseudomonas aeruginosa PAO1 by broth microdilution method; assay type: functional; procedure, shortened: as §1
Bacillus anthracis [23] = test: Inhibition of spore germination in Bacillus anthracis Sterne spores at MIC after 4 hrs; assay type: functional, organism-based
[24] = system: Burkholderia thailandensis; test: Antimicrobial activity against Burkholderia thailandensis by broth microdilution method; assay type: functional
Bacillus anthracis [25] = test: Antimicrobial activity against Bacillus anthracis Sterne vegetative cells by broth microdilution method; assay type: functional
Klebsiella pneumoniae = test: Antimicrobial activity against Klebsiella pneumoniae 5657 by broth microdilution method; assay type: functional; procedure, shortened: as §1
Yersinia pestis = test: Antimicrobial activity against Yersinia pestis by broth microdilution method; assay type: functional
Staphylococcus aureus [26] = test: Antimicrobial activity against Staphylococcus aureus ATCC 25923 by broth microdilution method; assay type: functional; procedure, shortened: as §1
Bacillus subtilis [27] = test: Inhibition of protein synthesis in Bacillus subtilis BD54 at 5 X MIC by L-[4,5-3H]leucine incorporation assay; assay type: functional, organism-based; procedure, shortened: as §2
Staphylococcus aureus [28] = test: Antibacterial activity against Staphylococcus aureus Smith infected in Swiss Webster mouse assessed as assessed as protection against microbe-induced mortality at 10 mg/kg, iv administered as single dose 15 mins post bacterial challenge measured 48 hrs post infection; assay type: functional
Procedure, shortened: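 Swiss Webster mice (n = 10/group) were challenged i.p. with 8.3 × 10^8 CFU. After 15 min they received a single i.v. dose in 10% dimethyl acetamide–5% dextrose in water (pH 4.0), alongside vehicle and daptomycin (10 mg/kg) controls. Survival was followed for 48 h.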

c1cc2cc(-c3ccc4cc(-c5ccc6oc(C7=NCCN7)cc6c5)[nH]c4c3)[nH]c2cc1C1=NCCN1
MIC (Priestia megaterium): 0.4 µg/mL (≈ 0.825 µM) | MIC [1]: < 0.1 µg/mL | Activity (Bacillus anthracis [2]): 75% | MIC (Enterococcus faecalis [3]): 0.1 µg/mL (≈ 0.206 µM) | MIC (Staphylococcus aureus [4]): 0.5 µg/mL (≈ 1.03 µM) | MIC (Enterococcus faecalis [5]): 0.1 µg/mL (≈ 0.206 µM) | MBC (Bacillus anthracis [6]): 1.2 µg/mL (≈ 2.48 µM) | MIC (Bacillus anthracis [6]): 0.2 µg/mL (≈ 0.413 µM) | MBC (Bacillus anthracis [7]): 2.8 µg/mL (≈ 5.78 µM) | MIC (Bacillus anthracis [7]): 1.4 µg/mL (≈ 2.89 µM) | MIC (Burkholderia cepacia): 22 µg/mL (≈ 45.4 µM) | Activity (Bacillus anthracis [8]): 24% | MIC (Enterococcus faecium): 0.1 µg/mL (≈ 0.206 µM) | MIC (Bacillus subtilis [9]): 0.4 µg/mL (≈ 0.825 µM) | MIC (Escherichia coli): 1.4 µg/mL (≈ 2.89 µM) | MIC (Bacillus anthracis [10]): 1.4 µg/mL | inhibition (INH) (Bacillus subtilis [11]): 40% | MIC (Bacillus licheniformis): 1.4 µg/mL (≈ 2.89 µM) | inhibition (Bacillus subtilis [12]): Active | MIC [13]: 0.1 µg/mL (≈ 0.206 µM) | MIC (Staphylococcus aureus [14]): 2.8 µg/mL (≈ 5.78 µM) | inhibition (INH) (Bacillus subtilis [15]): 40% | MIC (Enterococcus faecalis [16]): 0.7 µg/mL (≈ 1.44 µM) | MIC (Brevibacillus brevis): 0.2 µg/mL (≈ 0.413 µM) | MIC [17]: < 0.1 µg/mL | MIC [18]: > 9.7 µg/mL | MBC (Bacillus anthracis [19]): 0.4 µg/mL (≈ 0.825 µM) | MIC (Bacillus anthracis [19]): 0.4 µg/mL (≈ 0.825 µM) | CC50 at 72 h [20]: 17 µg/mL | MIC (Burkholderia mallei): > 9.7 µg/mL | MIC (Bacillus anthracis [21]): 0.4 µg/mL (≈ 0.825 µM) | MIC (Bacillus pumilus): 0.4 µg/mL (≈ 0.825 µM) | MIC (Staphylococcus aureus [22]): 0.7 µg/mL (≈ 1.44 µM) | MIC (Pseudomonas aeruginosa): > 80 µg/mL | inhibition (Bacillus anthracis [23]): inactive | MIC [24]: 2.8 µg/mL (≈ 5.78 µM) | MIC (Bacillus anthracis [25]): 0.7 µg/mL (≈ 1.44 µM) | MIC (Klebsiella pneumoniae): 16 µg/mL (≈ 33 µM) | MIC (Yersinia pestis): 9.7 µg/mL (≈ 20 µM) | MIC (Staphylococcus aureus [26]): 0.3 µg/mL (≈ 0.619 µM)

O=C(N[C@H](CO)[C@H](O)c1ccc([N+](=O)[O-])cc1)C(Cl)Cl
inhibition (Bacillus subtilis [11]): Active | inhibition (Bacillus subtilis [12]): Active | inhibition (Bacillus subtilis [15]): Active | inhibition (Bacillus subtilis [27]): Active

Cc1c(/C=C/c2cc3cc(C(=N)N)ccc3o2)oc2cc(C(=N)N)ccc12
MIC (Bacillus anthracis [21]): > 17 µg/mL | MIC (Bacillus anthracis [25]): > 17 µg/mL

C(/C=C/c1cc2cc(C3=NCCN3)ccc2o1)=C\c1cc2cc(C3=NCCN3)ccc2o1
MIC (Bacillus anthracis [21]): 9.9 µg/mL (≈ 23.4 µM) | MIC (Bacillus anthracis [25]): 19.8 µg/mL (≈ 46.9 µM)

C(=C\c1cc2ccc(C3=NCCN3)cc2o1)/c1cc2ccc(C3=NCCN3)cc2o1
MIC (Bacillus anthracis [21]): 19 µg/mL (≈ 47.9 µM) | MIC (Bacillus anthracis [25]): 19 µg/mL (≈ 47.9 µM)

CCCCCCCCCC(=O)N[C@@H](Cc1c[nH]c2ccccc12)C(=O)N[C@H](CC(N)=O)C(=O)N[C@@H](CC(=O)O)C(=O)N[C@@H]1C(=O)NCC(=O)N[C@@H](CCCN)C(=O)N[C@@H](CC(=O)O)C(=O)N[C@H](C)C(=O)N[C@@H](CC(=O)O)C(=O)NCC(=O)N[C@H](CO)C(=O)N[C@@H]([C@H](C)CC(=O)O)C(=O)N[C@@H](CC(=O)c2ccccc2N)C(=O)O[C@@H]1C
survival at 10 mg/kg (Staphylococcus aureus [28]): 80%

N=C(N)c1ccc(/C=C/c2cc3cc(C(=N)N)ccc3o2)cc1
MIC (Bacillus anthracis [21]): > 15 µg/mL | MIC (Bacillus anthracis [25]): > 15 µg/mL

C(=C\c1cc2ccc(C3=NCCN3)cc2o1)/c1cc2ccc(C3=NCCN3)cc2[nH]1
MIC (Bacillus anthracis [21]): 4.7 µg/mL (≈ 11.9 µM) | MIC (Bacillus anthracis [25]): 19 µg/mL (≈ 48 µM)

C(=C\c1cc2cc(C3=NCCN3)ccc2[nH]1)/c1ccc(C2=NCCN2)cc1
MIC (Bacillus anthracis [21]): > 17 µg/mL | MIC (Bacillus anthracis [25]): > 17 µg/mL

C(=C\c1cc2ccc(C3=NCCN3)cc2[nH]1)/c1ccc2cc(C3=NCCN3)[nH]c2c1
MIC (Bacillus anthracis [21]): 9.3 µg/mL (≈ 23.6 µM) | MIC (Bacillus anthracis [25]): 18.7 µg/mL (≈ 47.4 µM)

N=C(N)c1ccc2cc(/C=C/c3cc4ccc(C(=N)N)cc4o3)oc2c1
MIC (Bacillus anthracis [21]): 8.3 µg/mL (≈ 24.1 µM) | MIC (Bacillus anthracis [25]): 17 µg/mL (≈ 49.4 µM)

C(=C\c1cc2cc(C3=NCCN3)ccc2o1)/c1cc2cc(C3=NCCN3)ccc2[nH]1
MIC (Bacillus anthracis [21]): 19 µg/mL (≈ 48 µM) | MIC (Bacillus anthracis [25]): > 19 µg/mL

CN[C@H](CC(C)C)C(=O)N[C@H]1C(=O)N[C@@H](CC(N)=O)C(=O)N[C@H]2C(=O)N[C@H]3C(=O)N[C@H](C(=O)N[C@H](C(=O)O)c4cc(O)cc(O)c4-c4cc3ccc4O)[C@H](O)c3ccc(c(Cl)c3)Oc3cc2cc(c3O[C@@H]2O[C@H](CO)[C@@H](O)[C@H](O)[C@H]2O[C@H]2C[C@](C)(N)[C@H](O)[C@H](C)O2)Oc2ccc(cc2Cl)[C@H]1O
inhibition (Bacillus subtilis [11]): Active | inhibition (Bacillus subtilis [12]): Active | inhibition (Bacillus subtilis [15]): Active | inhibition (Bacillus subtilis [27]): Active

N=C(N)c1ccc(-c2cc(-c3ccc(C(=N)N)cc3)on2)cc1
MIC (Bacillus anthracis [21]): > 15 µg/mL | MIC (Bacillus anthracis [25]): > 15 µg/mL

c1cc(-c2cc3cc(C4=NCCN4)ccc3s2)ccc1C1=NCCN1
MIC (Bacillus anthracis [21]): > 17 µg/mL | MIC (Bacillus anthracis [25]): > 17 µg/mL
